Measured values published in ChEMBL document CHEMBL4177556, “Novel 5-HT7R antagonists, arylsulfonamide derivatives of (aryloxy)propyl piperidines: Add-on effect to the antidepressant activity of SSRI and DRI, and pro-cognitive profile” (Bioorg Med Chem, 2017).
Active and inactive are the calls of the source.

Assays:
[1] = biological target: T1, 5-hydroxytryptamine receptor 1A (Homo sapiens, UniProt P08908); test: Displacement of [3H]-8-OH-DPAT from human 5-HT1A receptor expressed in HEK293 or CHO-K1 cells after 1 hr by microbeta counting analysis; type: cell-based
T1 sequence (P08908 whole entry): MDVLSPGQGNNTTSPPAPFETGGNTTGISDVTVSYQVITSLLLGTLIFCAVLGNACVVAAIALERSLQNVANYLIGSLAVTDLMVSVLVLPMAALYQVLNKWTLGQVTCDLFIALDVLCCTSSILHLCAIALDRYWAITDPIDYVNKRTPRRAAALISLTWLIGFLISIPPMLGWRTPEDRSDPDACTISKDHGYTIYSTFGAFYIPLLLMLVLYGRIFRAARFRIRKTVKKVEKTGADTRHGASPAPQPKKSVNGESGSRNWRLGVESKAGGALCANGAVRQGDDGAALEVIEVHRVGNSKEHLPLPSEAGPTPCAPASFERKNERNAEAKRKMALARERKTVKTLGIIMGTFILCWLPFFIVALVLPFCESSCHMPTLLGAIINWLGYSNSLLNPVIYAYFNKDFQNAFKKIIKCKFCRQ
Outline: (§1)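 Membranes from stably transfected HEK293 or CHO-K1 cells, homogenized, centrifuged twice at 35,000g, with 15 min at 37 °C in between. Receptor-specific Tris-HCl buffers with MgCl2, plus EDTA, pargyline or ascorbate as applicable. Incubated 1 h at 37 °C (5-HT1A at room temperature), filtered, and bound radioactivity counted.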

Homo sapiens = organism: Homo sapiens; test: Selectivity ratio of Ki for human 5-HT1A receptor to Ki for human 5-HT7b receptor
[2] = biological target: T2, 5-hydroxytryptamine receptor 7 (Homo sapiens, UniProt P34969); test: Displacement of [3H]-5-CT from human 5-HT7b receptor expressed in HEK293 cells after 1 hr by microbeta counting analysis; type: cell-based; outline: as §1
Mus musculus [3] = test: Antidepressant-like activity in Swiss albino mouse assessed as decrease in immobility time at 0.625 to 2.5 mg/kg measured during last 4 mins of 6 mins test by forced swim test relative to control; type: functional; set-up: scale not given: the % may be the effect or the level left
Outline: (§2)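 Porsolt swim test in male Swiss albino mice (22–26 g), 7–10 per dose, each used once, run 09:00–14:00 by a blinded observer. Drugs in distilled water, i.p. at 10 ml/kg: escitalopram 30 min before test, others 60 min. Immobility scored during the last 4 min of a 6 min swim at 23–25 °C. One-way ANOVA with Bonferroni vs vehicle.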

[4] = biological target: Sodium-dependent noradrenaline transporter (Homo sapiens) (UniProt P23975); test: Displacement of [3H]nisoxetine from recombinant human NET at 1 uM after 120 mins by scintillation counting analysis relative to control
Outline: (§3)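 Transporter and α1-adrenergic binding run externally by Eurofins Cerep using their standard protocols. Reported as % inhibition of control specific binding.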

Mus musculus [5] = test: Antidepressant-like activity in C57BL/6J mouse assessed as increase in number of fight episodes at 1.25 mg/kg measured during 6 mins session by tail suspension test; type: functional, organism-based
Outline: (§4)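 Male C57BL/6J mice (22–26 g), 7–9 per group. Compound in distilled water, i.p. at 10 ml/kg, 60 min before test. Mice suspended by tail from a strain-gauge hook for 6 min. Struggling episodes, average event force and immobility (force below 0.20 N threshold) recorded automatically. One-way ANOVA with Bonferroni; mean ± SEM.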

[6] = biological target: 5-hydroxytryptamine receptor 2A (Homo sapiens, UniProt P28223); test: Displacement of [3H]-Ketanserin from human 5-HT2A receptor expressed in HEK293 or CHO-K1 cells after 1 hr by microbeta counting analysis; type: cell-based; outline: as §1
Mus musculus [7] = test: Toxicity in mouse assessed as effect on spontaneous locomotory activity at 0.312 to 2.5 mg/kg, ip administered 60 mins prior to testing measured for 6 mins; type: organism-based; conditions: in vivo, 0.1 h
Outline: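 Swiss albino or C57BL/6J mice habituated 30 min in activity cages. Ambulation counted from 2–6 min (matching the swim test) or over 6 min (matching the tail suspension test) with an infrared multi-channel activity monitor. Dosing i.p. as for the behavioral tests.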

[8] = biological target: Sodium-dependent serotonin transporter (Homo sapiens) (UniProt P31645); test: Displacement of [3H]imipramine from recombinant human SERT at 1 uM after 60 mins by scintillation counting analysis relative to control; outline: as §3
[9] = biological target: 5-hydroxytryptamine receptor 6 (Homo sapiens, UniProt P50406); test: Displacement of [3H]-LSD from human 5-HT6 receptor expressed in HEK293 or CHO-K1 cells after 1 hr by microbeta counting analysis; type: cell-based; outline: as §1
Mus musculus [10] = test: Antidepressant-like activity in Swiss albino mouse assessed as decrease in immobility time at 0.312 mg/kg cotreated with 0.625 mg/kg of escitalopram measured during last 4 mins of 6 mins test by forced swim test relative to control; type: functional; set-up: scale not given: the % may be the effect or the level left
Outline: (§5)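 Male Swiss albino mice, 7–10 per group. Test compound (i.p., 60 min pre-test) co-given with reboxetine or bupropion (60 min) or escitalopram (30 min), all in distilled water at 10 ml/kg. Placed in a water cylinder (10 cm water, 23–25 °C) for 6 min; immobility scored over the last 4 min by a blinded observer. Two-way ANOVA with Bonferroni.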

Mus musculus [11] = test: Antidepressant-like activity in C57BL/6J mouse assessed as increase in force of fights at 2.5 mg/kg measured during 6 mins session by tail suspension test; type: functional, organism-based; outline: as §4
Mus musculus [12] = test: Antidepressant-like activity in C57BL/6J mouse assessed as decrease in immobility time at 2.5 mg/kg measured during 6 mins session by tail suspension test; type: functional, organism-based; outline: as §4
Rattus norvegicus [13] = test: Cognitive enhancement effect in Sprague-Dawley rat memory impairment model assessed as reversal of natural forgetting impairment administered ip 30 mins prior to test measured after 24 hrs by novel object recognition test; type: functional, organism-based
Outline: (§6)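 Male Sprague–Dawley rats (about 250 g), handled and acclimatized. Habituated to an open field arena (25 lx) for 5 min, 24 h before testing. Two 3-min trials (T1, T2) separated by a 24 h inter-trial interval. Drug given i.p. 30 min before T1. Object exploration video-tracked; discrimination index = (EB−EA)/(EA+EB).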

Mus musculus [14] = test: Antidepressant-like activity in Swiss albino mouse assessed as decrease in immobility time at 0.312 mg/kg cotreated with 1.25 mg/kg of bupropion measured during last 4 mins of 6 mins test by forced swim test; type: functional, organism-based; outline: as §5
[15] = biological target: Sodium-dependent dopamine transporter (Homo sapiens) (UniProt Q01959); test: Displacement of [3H]BTCP from recombinant human DAT at 1 uM after 120 mins by scintillation counting analysis relative to control; outline: as §3
[16] = biological target: T2, 5-hydroxytryptamine receptor 7; test: Antagonist activity at human 5-HT7b receptor expressed in HEK293 cells assessed as inhibition of 5-CT induced cAMP accumulation after 30 mins by LANCE based TR-FRET assay; type: functional, cell-based
Outline: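 Stable 5-HT7 HEK293 cells in DMEM with 10% dialysed FBS and G418, harvested at 90% confluence, washed in warm PBS, and resuspended in HBSS/5 mM HEPES/0.5 mM IBMX/0.1% BSA. Compound incubated with cells for 30 min at room temperature against 5-CT (10 nM). Cells lysed with Eu-cAMP/ULight-anti-cAMP for 1 h at room temperature, then LANCE cAMP read-out. Triplicate at 8 concentrations.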

D(2) dopamine receptor = D(2) dopamine receptor (Homo sapiens, UniProt P14416); test: Displacement of [3H]-Raclopride from human dopamine D2L receptor expressed in HEK293 or CHO-K1 cells after 1 hr by microbeta counting analysis; type: cell-based; outline: as §1
Mus musculus [17] = test: Antidepressant-like activity in C57BL/6J mouse at 2.5 mg/kg measured during 6 mins session by tail suspension test; type: functional, organism-based; outline: as §4
Mus musculus [18] = test: Antidepressant-like activity in Swiss albino mouse assessed as decrease in immobility time at 10 mg/kg measured during last 4 mins of 6 mins test by forced swim test relative to control; type: functional; set-up: scale not given: the % may be the effect or the level left; outline: as §2
Rattus norvegicus [19] = test: Cognitive enhancement effect in Sprague-Dawley rat memory impairment model assessed as reversal of natural forgetting impairment at 1 mg/kg, ip administered 30 mins prior to test measured after 24 hrs by novel object recognition test; type: functional, organism-based; outline: as §6

T2 sequence (P34969 whole entry): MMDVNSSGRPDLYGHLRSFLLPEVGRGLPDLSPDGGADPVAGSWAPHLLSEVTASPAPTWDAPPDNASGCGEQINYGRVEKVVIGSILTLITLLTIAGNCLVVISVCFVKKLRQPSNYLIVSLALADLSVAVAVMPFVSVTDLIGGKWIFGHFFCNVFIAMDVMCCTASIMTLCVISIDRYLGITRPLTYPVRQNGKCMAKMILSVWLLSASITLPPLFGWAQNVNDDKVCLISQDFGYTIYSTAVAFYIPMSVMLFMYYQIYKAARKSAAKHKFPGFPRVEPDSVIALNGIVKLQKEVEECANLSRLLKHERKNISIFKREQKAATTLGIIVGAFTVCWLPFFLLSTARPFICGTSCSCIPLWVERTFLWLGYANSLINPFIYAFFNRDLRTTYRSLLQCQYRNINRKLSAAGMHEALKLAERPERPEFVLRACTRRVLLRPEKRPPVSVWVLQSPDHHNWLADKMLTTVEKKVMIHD
Sodium-dependent dopamine transporter (Homo sapiens), sequence (Q01959 whole entry): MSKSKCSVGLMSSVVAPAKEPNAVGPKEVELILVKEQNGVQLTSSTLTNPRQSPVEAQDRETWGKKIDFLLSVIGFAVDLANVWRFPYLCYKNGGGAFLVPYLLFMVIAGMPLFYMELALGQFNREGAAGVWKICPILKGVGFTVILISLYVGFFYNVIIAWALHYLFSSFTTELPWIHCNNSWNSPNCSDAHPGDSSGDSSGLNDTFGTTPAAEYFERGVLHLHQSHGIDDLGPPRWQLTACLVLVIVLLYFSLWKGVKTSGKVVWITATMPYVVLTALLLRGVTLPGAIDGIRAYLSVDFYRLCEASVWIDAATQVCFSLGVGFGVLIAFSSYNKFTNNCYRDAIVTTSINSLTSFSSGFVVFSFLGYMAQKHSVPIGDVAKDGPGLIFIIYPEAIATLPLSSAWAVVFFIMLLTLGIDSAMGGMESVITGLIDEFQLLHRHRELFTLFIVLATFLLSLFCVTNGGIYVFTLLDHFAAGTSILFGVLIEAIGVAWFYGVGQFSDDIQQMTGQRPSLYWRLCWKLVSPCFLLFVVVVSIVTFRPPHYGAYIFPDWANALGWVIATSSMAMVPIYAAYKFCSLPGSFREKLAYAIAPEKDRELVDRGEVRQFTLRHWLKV
D(2) dopamine receptor, sequence (P14416 whole entry): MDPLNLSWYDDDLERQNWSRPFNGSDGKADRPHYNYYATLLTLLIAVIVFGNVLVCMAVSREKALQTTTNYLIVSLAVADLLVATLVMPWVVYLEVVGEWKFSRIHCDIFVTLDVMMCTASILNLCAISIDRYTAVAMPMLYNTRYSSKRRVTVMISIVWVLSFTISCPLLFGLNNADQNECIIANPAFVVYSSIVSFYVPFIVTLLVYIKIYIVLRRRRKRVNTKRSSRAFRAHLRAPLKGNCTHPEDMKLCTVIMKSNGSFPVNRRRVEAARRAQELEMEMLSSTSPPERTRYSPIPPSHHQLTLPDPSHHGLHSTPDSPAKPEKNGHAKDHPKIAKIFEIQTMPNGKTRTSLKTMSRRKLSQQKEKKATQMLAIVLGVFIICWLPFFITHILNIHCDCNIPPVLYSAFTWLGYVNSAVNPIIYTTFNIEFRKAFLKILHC
5-hydroxytryptamine receptor 2A, sequence (P28223 whole entry): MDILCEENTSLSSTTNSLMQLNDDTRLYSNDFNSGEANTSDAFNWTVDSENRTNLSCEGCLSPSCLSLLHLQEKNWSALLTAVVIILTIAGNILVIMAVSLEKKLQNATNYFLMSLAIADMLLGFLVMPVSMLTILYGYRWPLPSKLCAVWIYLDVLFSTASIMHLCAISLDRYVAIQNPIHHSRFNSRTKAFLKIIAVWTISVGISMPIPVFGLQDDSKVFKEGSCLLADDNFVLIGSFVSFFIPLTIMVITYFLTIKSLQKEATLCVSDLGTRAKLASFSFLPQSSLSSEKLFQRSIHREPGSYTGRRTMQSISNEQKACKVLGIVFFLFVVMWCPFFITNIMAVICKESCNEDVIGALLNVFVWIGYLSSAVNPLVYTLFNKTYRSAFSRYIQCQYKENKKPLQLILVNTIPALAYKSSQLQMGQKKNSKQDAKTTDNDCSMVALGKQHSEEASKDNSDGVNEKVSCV
Sodium-dependent noradrenaline transporter (Homo sapiens), sequence (P23975 whole entry): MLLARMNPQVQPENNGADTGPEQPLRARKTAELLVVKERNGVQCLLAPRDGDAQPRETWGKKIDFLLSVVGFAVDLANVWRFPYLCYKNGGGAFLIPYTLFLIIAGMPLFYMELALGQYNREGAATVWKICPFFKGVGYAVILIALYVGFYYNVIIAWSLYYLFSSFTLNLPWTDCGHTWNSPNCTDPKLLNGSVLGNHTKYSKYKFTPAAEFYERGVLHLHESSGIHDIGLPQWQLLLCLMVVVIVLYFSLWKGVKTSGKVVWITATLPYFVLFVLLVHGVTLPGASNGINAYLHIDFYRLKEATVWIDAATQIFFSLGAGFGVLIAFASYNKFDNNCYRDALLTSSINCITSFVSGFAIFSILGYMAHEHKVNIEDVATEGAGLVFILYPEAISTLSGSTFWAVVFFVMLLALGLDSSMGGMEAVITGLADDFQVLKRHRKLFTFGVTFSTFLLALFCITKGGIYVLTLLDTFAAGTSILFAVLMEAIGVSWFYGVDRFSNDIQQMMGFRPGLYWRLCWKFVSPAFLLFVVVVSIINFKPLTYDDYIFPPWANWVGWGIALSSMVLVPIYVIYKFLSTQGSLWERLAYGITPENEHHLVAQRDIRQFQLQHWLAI
Sodium-dependent serotonin transporter (Homo sapiens), sequence (P31645 whole entry, looked up): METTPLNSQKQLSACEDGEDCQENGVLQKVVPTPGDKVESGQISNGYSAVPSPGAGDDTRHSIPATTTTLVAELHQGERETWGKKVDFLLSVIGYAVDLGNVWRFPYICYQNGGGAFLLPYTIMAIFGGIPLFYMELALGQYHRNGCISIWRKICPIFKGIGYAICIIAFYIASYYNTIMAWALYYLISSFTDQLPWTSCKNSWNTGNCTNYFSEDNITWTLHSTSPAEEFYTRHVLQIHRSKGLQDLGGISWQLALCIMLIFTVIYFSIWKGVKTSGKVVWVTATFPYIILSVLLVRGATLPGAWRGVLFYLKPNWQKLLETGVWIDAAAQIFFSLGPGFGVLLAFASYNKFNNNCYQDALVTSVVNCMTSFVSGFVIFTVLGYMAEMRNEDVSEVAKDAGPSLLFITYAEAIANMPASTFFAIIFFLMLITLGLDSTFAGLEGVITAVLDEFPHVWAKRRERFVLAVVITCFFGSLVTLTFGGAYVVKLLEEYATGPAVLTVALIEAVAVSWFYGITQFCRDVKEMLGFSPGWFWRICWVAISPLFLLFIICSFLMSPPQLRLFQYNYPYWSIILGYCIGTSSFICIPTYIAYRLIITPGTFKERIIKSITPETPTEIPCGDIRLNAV
5-hydroxytryptamine receptor 6, sequence (P50406 whole entry): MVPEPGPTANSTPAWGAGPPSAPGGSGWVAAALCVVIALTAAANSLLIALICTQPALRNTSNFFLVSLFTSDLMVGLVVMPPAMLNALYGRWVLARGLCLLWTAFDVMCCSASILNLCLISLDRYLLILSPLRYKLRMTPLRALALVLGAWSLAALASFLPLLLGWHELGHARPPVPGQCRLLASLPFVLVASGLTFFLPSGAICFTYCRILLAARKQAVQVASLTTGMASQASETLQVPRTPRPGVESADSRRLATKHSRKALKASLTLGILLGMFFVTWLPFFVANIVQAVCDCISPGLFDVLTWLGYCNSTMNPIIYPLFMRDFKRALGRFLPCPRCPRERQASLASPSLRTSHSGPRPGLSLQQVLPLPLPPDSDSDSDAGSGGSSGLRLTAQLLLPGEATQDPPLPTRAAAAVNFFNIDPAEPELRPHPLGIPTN

SMILES | Ki [1] [nM] | Ratio Ki (Homo sapiens) | Ki [2] [nM] | further results
CC(COc1ccccc1-c1ccccc1)N1CCC(NS(=O)(=O)c2cccc(Cl)c2)CC1 (stereo unspecified) | 696 | 22 | 32 | 
CC(COc1ccccc1-c1ccccc1)N1CCC(NS(=O)(=O)c2ccc(F)cc2)CC1 (stereo unspecified) | 297 | 9 | 34 | 
CC(C)c1ccccc1OCCCN1CCC(NS(=O)(=O)c2ccc(F)cc2)CC1 | 2080 | 65 | 32 | Activity (Mus musculus [3]): 19 - 53%; Activity [4]: < 10%; Activity (Mus musculus [5]): Active; Ki [6]: 1350 nM; Activity (Mus musculus [7]): Non-Toxic; Activity [8]: 79%; Ki [9]: 268 nM; Activity (Mus musculus [10]): 32.6%; Activity (Mus musculus [11]): Active; Activity (Mus musculus [12]): Active; Activity (Rattus norvegicus [13]): Dose-dependent effect; Activity (Mus musculus [14]): Active; Activity [15]: < 10%; Kb [16]: 1 nM; Ki (D(2) dopamine receptor): 328 nM
CC(C)c1ccccc1OCCCN1CCC(NS(=O)(=O)c2cccc(F)c2)CC1 | 1790 | 34 | 52 | 
CC(C)c1ccccc1OCC(O)CN1CCC(NS(=O)(=O)c2cccc(F)c2)CC1 (stereo unspecified) | 742 | 4 | 213 | 
CC(C)c1ccccc1OCC(C)N1CCC(NS(=O)(=O)c2ccc(F)cc2)CC1 (stereo unspecified) | 1170 | 16 | 74 | 
CC1CCN(CC[C@H]2CCCN2S(=O)(=O)c2cccc(O)c2)CC1 |  |  |  | Activity (Mus musculus [17]): Active; Activity (Mus musculus [18]): 31%; Activity (Rattus norvegicus [19]): Active
